Assay results: article PMC13102995 (Biomedicine & Pharmacotherapy, 2026)
Read-outs that look alike come from different tables or passages of the source. Each block holds one compound with its values, some of them ahead of it.

Columns and labels:
[1] = target: T1, PLCβ3 (Homo sapiens, UniProt Q01970); experiment: Surface plasmon resonance binding to pulled-down PLCβ3; settings: 12.5–200 µM, multi-cycle, HBS-EP+ buffer, 25 °C
T1 sequence (Q01970 1-1234): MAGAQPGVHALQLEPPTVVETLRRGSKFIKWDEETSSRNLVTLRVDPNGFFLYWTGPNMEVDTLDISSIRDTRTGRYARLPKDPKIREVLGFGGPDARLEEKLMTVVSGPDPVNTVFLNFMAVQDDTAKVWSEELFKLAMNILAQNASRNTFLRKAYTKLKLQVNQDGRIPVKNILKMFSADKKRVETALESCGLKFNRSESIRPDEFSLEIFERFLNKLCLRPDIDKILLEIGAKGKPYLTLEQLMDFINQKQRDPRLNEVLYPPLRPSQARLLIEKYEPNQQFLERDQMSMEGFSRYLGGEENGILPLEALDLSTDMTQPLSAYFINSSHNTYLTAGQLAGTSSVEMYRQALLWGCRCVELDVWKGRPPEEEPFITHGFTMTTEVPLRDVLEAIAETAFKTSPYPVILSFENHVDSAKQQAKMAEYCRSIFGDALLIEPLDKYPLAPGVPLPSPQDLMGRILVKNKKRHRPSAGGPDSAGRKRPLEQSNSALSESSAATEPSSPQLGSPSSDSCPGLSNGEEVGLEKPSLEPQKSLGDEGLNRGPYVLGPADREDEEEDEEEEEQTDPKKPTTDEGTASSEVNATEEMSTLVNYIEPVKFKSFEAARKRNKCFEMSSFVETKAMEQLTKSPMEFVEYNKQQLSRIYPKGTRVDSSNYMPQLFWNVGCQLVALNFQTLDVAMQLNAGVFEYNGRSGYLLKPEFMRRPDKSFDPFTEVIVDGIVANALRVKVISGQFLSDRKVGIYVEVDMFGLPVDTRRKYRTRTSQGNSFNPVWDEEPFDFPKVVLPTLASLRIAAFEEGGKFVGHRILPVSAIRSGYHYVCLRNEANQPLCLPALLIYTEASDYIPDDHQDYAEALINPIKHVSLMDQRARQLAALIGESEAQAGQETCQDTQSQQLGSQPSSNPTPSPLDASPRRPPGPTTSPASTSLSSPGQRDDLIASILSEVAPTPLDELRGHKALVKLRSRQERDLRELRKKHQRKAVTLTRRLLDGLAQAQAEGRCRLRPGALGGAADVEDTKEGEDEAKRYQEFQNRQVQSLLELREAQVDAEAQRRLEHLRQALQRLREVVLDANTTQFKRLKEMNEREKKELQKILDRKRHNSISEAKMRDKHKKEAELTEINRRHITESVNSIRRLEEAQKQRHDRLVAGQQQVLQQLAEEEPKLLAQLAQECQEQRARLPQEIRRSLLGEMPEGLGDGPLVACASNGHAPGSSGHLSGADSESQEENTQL
In short: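 Multi-cycle SPR at 25 °C. Peptides at 12.5–200 µM, including a randomized control peptide, in HBS-EP+, injected over active and reference flow cells for 250 s at 5 µL/min, with return to baseline between cycles. Reference-subtracted binding levels were read at the end of injection after baseline subtraction.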

[2] = tested on: PLCγ; experiment: TG-induced store-operated calcium; format: cell-based, human; settings: U73122 2 µM, 1 h; 1 µM TG; HaCaT; mean ± SEM, N = 2
In short: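 HaCaT on coverslips used 48 h after plating, loaded with 6 µg/mL Fluo-4 AM/0.05% Pluronic plus test compound (100 µM), 0.1% DMSO or 2 µM U73122 for 1 h, then washed ≥20 min. In Ca2+-free solution, 1 µM thapsigargin/0.1 mM EGTA for 3 min, then 2 mM Ca2+ to trigger SOC entry. Cells ≥20 AFU analysed; ΔFSOC/ΔFTG normalised to vehicle.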

[3] = tested on: PLCβ; experiment: PIP2 imaging: BK-induced PLCδ-PH-GFP translocation in HEK293T cells; format: cell-based, Human; settings: PL2003 100 µM, U73122 2 µM, PL2204 1–100 µM; versus vehicle
In short: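 HEK293T transfected with PLCδ-PH-GFP, replated 24 h later on poly-D-lysine and imaged after another 24 h. Pre-incubation 1 h with test compound (1, 10, 100 µM), vehicle or 2 µM U73122. Baseline 30 s in Ca2+-containing solution, pH 7.4, then 250 nM bradykinin for 2 min. Translocation = ΔF/F0; time to maximum timed from onset; IC50 from Hill-equation fit.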

[4] = tested on: neonatal rat dorsal root ganglion (DRG) neurons; format: cell-based; settings: U73122 5 µM, 1 h; 500 nM capsaicin pulses, 1 µM BK
In short: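 DRG neurons from 3–5-day-old Wistar rats, collagenase IA digested (2.5 mg/mL, 1 h), grown 48 h on 60-electrode arrays (poly-L-lysine/laminin) with NGF and cytosine arabinoside. Test compound (100 µM) or 0.1% DMSO pre-incubated 1 h in serum medium without NGF; PLC inhibitor at 5 µM. Three 30-s pulses of 500 nM capsaicin (P1–P3); bradykinin used at 1 µM.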

[5] = tested on: PLCβ; format: cell-based, Human; settings: U73122 2 µM, HEK293, mean ± SEM; for inhibition of ACh-induced intracellular Ca2+ response: 1 h, 1 µM ACh
[6] = Solubility and aggregation observed on preparation of the peptides; format: physicochemical; settings: observation

binding to pulled-down PLCβ3 (SPR) [1]: strongly reduced binding levels
Compound: Ac-IVSNRYSK-NH2 [randomized PL2204]

Compound: COc1ccc2c(c1)CC[C@@H]1[C@@H]2CC[C@]2(C)[C@@H](NCCCCCCN3C(=O)C=CC3=O)CC[C@@H]12 [Peptide U73122, 1-(6-((17β-3-methoxyestra-1,3,5(10)-trien-17-yl)amino)hexyl)-1H-pyrrole-2,5-dione]
SOC activity (ΔFSOC / ΔFTG normalized to vehicle) [2]: 55.4 ± 9.4
time to reach maximum PLCδ-PH-GFP translocation [3]: does not modify
inhibition of BK-induced TRPV1 sensitization (P3 - P2) [4]: did not significantly attenuate
inhibition of ACh-induced intracellular Ca2+ response ([5]; experiment of Fig. 2B): 40.5 ± 9.4%
inhibition of ACh-induced intracellular Ca2+ response ([5]; experiment of Fig. 2C): 65.4 ± 4.3%
inhibition of ACh-induced intracellular Ca2+ response ([5]; experiment of Fig. 2D): 51.9 ± 7.5%
percentage of ACh-responsive cells normalized to vehicle ([5]; experiment of Fig. 2C): 66.7 ± 9.3%
percentage of ACh-responsive cells normalized to vehicle ([5]; experiment of Fig. 2D): 62.0 ± 12.0%

Compound: Ac-IYSSNV-NH2 [PL2005]
solubility ([6]; in different solvents): solubility problems in different solvents
aqueous solubility ([6]; prepared in 0.4% DMSO in extracellular solution): poor aqueous solubility
